H69AR inhibit: growth inhibitors of human H69AR lung tumor cells. H69AR lung tumor viability, ATP luminescence, 72 h; hits give low values. viability, % at 10 µM. actives 6% (n = 85,000);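 active = viability at or below 40%; inactive = viability above 40%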;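 also: multidrug resistant small cell line overexpressing MRP-1 efflux transporter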
Lung fibro prol: blocks proliferation of human lung fibroblasts | AID 719 | LL 47 human lung fibroblast viability, ATP luminescence; hits give low values | actives 1.1% (n = 85,000) | viability, % at 10 µM;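 active = viability at or below 50% in the single dose screen; inactive = viability above 50%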;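 also: compound exposure lasted 72 h before the ATP readout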
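Times – overnight cell rest, 72 h compound treatment at 37 °C · Test system – human lung fibroblast line LL 47, low passage · Amount – 1,150 cells in each well · Controls – cell-only wells, no compound · Doses – 0.1% DMSO in all compound wells · Measured by – CellTiter-Glo luminescence · Buffer or medium – IMEM plus 15% FBS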
HUVEC inhibit: inhibitors of human endothelial cell proliferation | HUVEC proliferation, CellTiter-Glo luminescence, 72 h; hits give low values | viability, % at 10 µM (by protocol) | actives 1.1% (n = 86,000);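 active = viability at or below 30%; inactive = viability above 30%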
bCat KO growth: beta-catenin-lacking colon tumor cell growth suppression | HCT116 beta-catenin knockout viability, CellTiter-Glo, 60 h; hits give low values | viability, % at 10 µM | actives 1.5% (n = 140,000) | AID 818;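 active = viability at or under a set limit, the compound median less 4 SD, cut at about 6% in these data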
HCT116 PTEN-null: PTEN-deleted cell growth suppression; HCT116 PTEN-null viability, CellTiter-Glo, 60 h; hits give low values; viability, % at 10 µM; actives 1.2% (n = 140,000);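 active = viability at or below a set limit, 4 SD under the median of all tested compounds, cut at about 3.7% in these data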;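 also: PTEN knockout HCT116 line with beta catenin targeted HCT116 as companion control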
Each line names hits and unclear results; the compound was inactive in the other large screens. Shown is part of a subset that was picked to be rich in hits.

CC1(C)Cc2c(sc3c4nnnn4c4nnnn4c23)CO1	H69AR inhibit 2.5
COc1nc(N=C(N)N)nc2ccc(C)cc12	none (no result: H69AR inhibit, Lung fibro prol, HUVEC inhibit)
Cc1noc(NS(=O)(=O)c2ccc(NC(=O)C34CC5CC(C3)CC(n3cnc(Cl)n3)(C5)C4)cc2)c1C	none (no result: H69AR inhibit, Lung fibro prol, HUVEC inhibit)
CC(=O)N(c1ccccc1)c1nc(/C=C/C(=O)Nc2c(C)cc(C)cc2C)cs1	none (no result: H69AR inhibit, Lung fibro prol, HUVEC inhibit)
C=CCn1c(SCC(=O)c2ccc(O)c(O)c2)nnc1-c1ccccc1OC	H69AR inhibit 20
CCNC(=O)COc1cccc(C(=O)NCc2ccccc2)c1	none (no result: H69AR inhibit, Lung fibro prol, HUVEC inhibit)
O=C1C2C(C(=O)N1/N=C/c1ccc(N3CCCCC3)o1)C1C=CC2C12CC2 (stereo not drawn)	none (no result: H69AR inhibit, Lung fibro prol, HUVEC inhibit)
CC1(C)CC(=O)C2=C(C1)N(c1ccccc1)C(N)=C(C#N)C2c1cccnc1 (stereo not drawn)	H69AR inhibit 35
CCN1CCN(c2ncc(C(=O)Nc3cc(Cl)c(OC)cc3OC)c3ccccc23)CC1	H69AR inhibit 23, HUVEC inhibit 18
Cc1[nH]c2c(ccc3ccccc32)c1C1C(CCN)C1(C)C (stereo not drawn)	H69AR inhibit 4.4, Lung fibro prol 2.7, HUVEC inhibit 2.4, bCat KO growth 1.9, HCT116 PTEN-null 1.8
CCCc1[nH][nH]c(=O)c1C(c1cccc(Cl)c1)C(C#N)C#N (stereo not drawn)	H69AR inhibit 16.6
O=C(CN1CCN(S(=O)(=O)c2ccc3ccccc3c2)CC1)Nc1ccc2c(c1)CCC2	none (no result: H69AR inhibit, Lung fibro prol, HUVEC inhibit)
CCOC(=O)c1[nH]c2ccc(OC)cc2c1NC(=O)C(C)N1CCC2(CC1)OCCO2 (stereo not drawn)	none
CN(C)N1C(N)=C(C#N)C(c2cccnc2)C2=C1CCCC2=O (stereo not drawn)	none (no result: H69AR inhibit, Lung fibro prol, HUVEC inhibit)
Cc1ccc2nc3c(cc(C(=O)NCc4ccccc4)c(=N)n3CCCn3ccnc3)c(=O)n2c1	none (no result: bCat KO growth, HCT116 PTEN-null)
N#CCc1ccc(NS(=O)(=O)c2ccc(C3CCCCC3)cc2)cc1	none (no result: H69AR inhibit, Lung fibro prol, HUVEC inhibit)
CN(C1=C(NC(=O)c2ccccc2)C(=O)c2ccccc2C1=O)C1CCS(=O)(=O)C1 (stereo not drawn)	bCat KO growth 2.7 (no result: H69AR inhibit, Lung fibro prol, HUVEC inhibit)
CCOC(=O)Cc1csc(NC(=S)NC(=O)C(C)(C)C)n1	none (no result: H69AR inhibit, Lung fibro prol, HUVEC inhibit)
COc1cc2c(-c3ccc(O)cc3)nc3c(c(C)nn3-c3ccccc3)c2cc1OC	bCat KO growth 1.0, HCT116 PTEN-null 1.2 (no result: H69AR inhibit, Lung fibro prol, HUVEC inhibit)
O=C(CC1CCS(=O)(=O)C1)Nc1ccc[nH]c1=O (stereo not drawn)	none
CCCn1c(SCC(=O)c2ccc3c(c2)NC(=O)CO3)nc2ccccc21	bCat KO growth 4.6 (no result: H69AR inhibit, Lung fibro prol, HUVEC inhibit)
CCC(C)n1c(=O)c(C(=O)Nc2ccccc2S(N)(=O)=O)c(O)c2ccccc21 (stereo not drawn)	H69AR inhibit 26.9
COc1ccc(Nc2cnn(-c3nc4ccccc4s3)c(=O)c2Cl)cc1	bCat KO growth 5.1 (no result: H69AR inhibit, Lung fibro prol, HUVEC inhibit)
COCc1ccc(O)c2ncccc12	H69AR inhibit 1.1, Lung fibro prol 3.0, HUVEC inhibit 6.0, bCat KO growth 2.2, HCT116 PTEN-null 2.1
Cc1cccc(C)c1NC(=O)CSCC(=O)c1ccc(O)c(O)c1	H69AR inhibit 18
Cc1ccc(NC(=O)COc2ccc(/C=N/NC(=O)CSCc3ccccc3)cc2)cc1	none (no result: H69AR inhibit, Lung fibro prol, HUVEC inhibit)
CC(C)CC(=O)Nc1cccc(NC(=O)CC(C)C)n1	none (no result: H69AR inhibit, Lung fibro prol, HUVEC inhibit)
Cc1onc(-c2c(F)cccc2Cl)c1C(=O)Nc1sc2c(c1C(N)=O)CCC2	H69AR inhibit 16
Cc1c(C(=O)Nc2ccc3c(c2)OCO3)sc2ncn(CC(=O)N3CC(C)CC(C)C3)c(=O)c12 (stereo not drawn)	none
CN(C)Cc1nc2c(c(=O)[nH]1)C1(CCCCC1)Cc1ccccc1-2	H69AR inhibit 7.2
COc1ccc(C(=O)c2ccccc2)c2c(O)ccc(C(=O)c3ccccc3)c12	none
COc1ccc(C(=O)Nc2ccccc2C(=O)N(Cc2ccco2)C(C(N)=O)C(C)C)cc1 (stereo not drawn)	H69AR inhibit 5.6, Lung fibro prol 42, bCat KO growth 1.1, HCT116 PTEN-null 1.0
CCc1cccc(C)c1NC(=S)N(Cc1cccnc1)Cc1ccco1	none (no result: H69AR inhibit, Lung fibro prol, HUVEC inhibit)
CCCCOc1cccc(C(=O)N(Cc2cccs2)C2CCS(=O)(=O)C2)c1 (stereo not drawn)	H69AR inhibit 37
Cc1nn(-c2ccccc2)c(C)c1C(=O)OCC(=O)NC12CC3CC(CC(C3)C1)C2	H69AR inhibit 29
Cc1cc(=O)oc2cc(OCC(=O)N3CC(C)OC(C)C3)ccc12 (stereo not drawn)	none
Cc1ccccc1NC(=O)CC1SC(=O)N(c2ccccc2)C1=O (stereo not drawn)	none
COc1ccc(S(=O)(=O)Nc2cc3c(C(C)=O)c(C)oc3c3ccccc23)cc1	H69AR inhibit 25
C=CCOc1c(Cl)cc(C2NC(=O)NC(C)=C2C(=O)OC)cc1Cl (stereo not drawn)	H69AR inhibit 32
O=C(COc1ccc(Cl)cc1)Nc1ccccc1C(=O)NCc1ccco1	Lung fibro prol 37
CC(NC(=O)c1ccccc1)c1nc2ccccc2n1Cc1ccc(C#N)cc1 (stereo not drawn)	none
COc1ccc2c(c1)sc1nc(-c3ccccc3)cn12	H69AR inhibit 20
CCCCC(=O)Nc1ccc(Cl)cn1	none
O=C(CCC1COc2ccccc2O1)Nc1ccc(Cl)cn1 (stereo not drawn)	HUVEC inhibit 15.1
Cc1cccc(C)c1OCC(=O)N=Nc1c(O)[nH]c2ccc(Br)cc12	H69AR inhibit 1.9, HUVEC inhibit 17
Cn1ncc(N=Cc2ccccc2)c1C(=O)Nc1cccc(Cl)c1	H69AR inhibit 37.6
COc1ccc(OC)c2sc(NC(=O)c3ccc(S(=O)(=O)N(C)C)cc3)nc12	H69AR inhibit 21
Cc1cccn2c(=O)c3cc(C(=O)NCc4ccco4)c(=N)n(C(C)C)c3nc12	none
CCOC(=O)/C(=C/c1ccc(OC(=O)c2ccccc2)cc1)C(C)=O	none (no result: H69AR inhibit, Lung fibro prol, HUVEC inhibit)
O=C(COc1ccc(S(=O)(=O)N2CCCCC2)cc1)NCc1cccnc1	none
Cc1ccc(Cn2c(=N)n(CC(=O)c3ccc([N+](=O)[O-])cc3)c3ccccc32)cc1	bCat KO growth 0.9, HCT116 PTEN-null 0.9 (no result: H69AR inhibit, Lung fibro prol, HUVEC inhibit)
CCOC(=O)c1c(NC(=O)c2cc(C3CC3)on2)sc2c1CCCC2	none (no result: bCat KO growth, HCT116 PTEN-null)
N#CC1=C(SCC(=O)c2ccc(Cl)cc2)NC2=C(C(=O)CCC2)C1c1ccco1 (stereo not drawn)	H69AR inhibit 13
CCOc1ccc(N(CC(=O)NC2CCCCC2)C(=O)CSc2nnc(COc3ccccc3)o2)cc1	H69AR inhibit 35.8

Screens: PubChem BioAssay, SRMLSC
